The test system of assay [1] is Plasmodium berghei. Kind of assay: Antimalarial activity against Plasmodium berghei infected in mouse assessed as parasitemia level at 0.32 mg/kg/day for 3 days measured on day 6 (reference value: 37%). The assay is classed as functional.
For assay [2], the system named is Plasmodium berghei. Kind of assay: Antimalarial activity against Plasmodium berghei infected in mouse assessed as effect on cure rate at split dose of 320 mg/kg/day, po for 3 days. The assay is classed as functional, organism-based. The method, boiled down: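 Mice were infected ip with 10^6 P. berghei-parasitized erythrocytes. The compound was given in hydroxyethylcellulose-Tween 20 vehicle, 5 mice per group, starting on day 3 post-infection. Regimens were once-daily or split daily oral doses over 3 days, subcutaneous dosing, or dosing over 7 days. Read-outs were posttreatment parasitemia on day 6 as a fraction of controls and the number of mice cured.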

Assay [3] relates to Plasmodium berghei. Briefly: Antimalarial activity against Plasmodium berghei infected in mouse assessed as parasitemia level at 160 mg/kg/day for 3 days measured on day 3 in presence of 2 […] chloroquine (reference value: 0.46%). The assay is classed as functional. In outline:
(§1)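 Mice were infected ip with 10^6 P. berghei-parasitized erythrocytes. The compound was given orally once daily on days 3, 4 and 5 post-infection in hydroxyethylcellulose-Tween 20 vehicle, alone or together with chloroquine, with 5 mice per dose group. Parasitemia (%) was read on days 3 and 6, and cures were counted as animals cured out of 5.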

Assay [4] relates to Plasmodium falciparum. Kind of assay: Antimalarial activity against drug-resistant Plasmodium falciparum TM90C2A. It counts as functional, organism-based.
Assay [5] concerns Plasmodium berghei. Briefly: Antimalarial activity against Plasmodium berghei infected in mouse assessed as parasitemia level at 3.2 mg/kg/day for 3 days measured on day 3 (reference value: 0.46%). The assay is classed as functional.
Assay [6] concerns Plasmodium berghei. Briefly: Antimalarial activity against Plasmodium berghei infected in mouse assessed as parasitemia level at single dose of 20 mg/kg/day, po for 3 days measured on day 6 relative to control. The assay is classed as functional. The method, boiled down:
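Mice infected intraperitoneally with 10^6 P. berghei-parasitized erythrocytes. Drug given orally once daily on days 3, 4 and 5 post-infection in hydroxyethylcellulose-Tween 20 vehicle, 5 mice per dose group. Parasitemia measured on day 6 and expressed as a fraction of untreated control parasitemia.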

In assay [7] the test system is Plasmodium berghei. Kind of assay: Antimalarial activity against Plasmodium berghei infected in mouse assessed as parasitemia level at 320 mg/kg/day for 3 days measured on day 3 (reference value: 0.46%). It counts as functional. The method, boiled down: as §1
For assay [8], the system named is Plasmodium falciparum. Kind of assay: Antimicrobial activity against Plasmodium falciparum W2 at […] in presence of 4 mg/kg chloroquine. The assay is classed as functional.
In assay [9] the test system is Plasmodium berghei. Kind of assay: Antimalarial activity against Plasmodium berghei infected in mouse assessed as parasitemia level at 32 mg/kg/day for 3 days measured on day 3 (reference value: 0.46%). The assay is classed as functional. In outline: as §1
Assay [10] has as its system Plasmodium falciparum. Kind of assay: Antimalarial activity against drug-resistant Plasmodium falciparum D6 infected in Aotus lemurinus lemurinus monkey. It counts as functional, organism-based.

SMILES strings stand for the structures. pIC50: −log10 of the molar value. Calls of active or inactive are those of the source. No cut-off for these calls is given here.

As for `Nc1cccc(-c2csc(NC(=O)CCCCCCC(=O)NO)n2)c1`, the Activity was determined as 45% with Plasmodium berghei [1]; 0.5% in the assay with Plasmodium berghei [3]; 0.64% with Plasmodium berghei [5]; 0.52% with Plasmodium berghei [7]; 0.38% in the assay on Plasmodium berghei [9]. Besides, the result in the assay with Plasmodium berghei [2] was inactive. For the same molecule, the pIC50 with Plasmodium falciparum [4] was 9.22; in the assay on Plasmodium falciparum [10], 9.10. In addition, in the assay on Plasmodium berghei [6], the “fold change (FC)” value is 0.57. The “fractional inhibitory concentration index (FICI)” value in the assay on Plasmodium falciparum [8] was 1.9.

Source of the values: ChEMBL document CHEMBL1629555, “Antimalarial activity of phenylthiazolyl-bearing hydroxamate-based histone deacetylase inhibitors” (Antimicrob Agents Chemother, 2008).
